Active and inactive are the calls of the source. No cut-off for these calls is given here.
Assays:
RAW264.7 [1] = assay: Cytotoxicity against mouse RAW264.7 cells at 100 uM after 8 hrs by MTT assay; assay type: cell-based; settings: raw264.7, 8 h
RAW264.7 [2] = assay: Antioxidant activity in LPS-stimulated mouse RAW264.7 cells assessed as induction of HO-1 mRNA expression at 100 uM after 4 hrs by RT-PCR analysis; assay type: functional, cell-based
[3] = molecular target: T1, Nuclear factor erythroid 2-related factor 2 (Mus musculus) (UniProt Q60795); assay: Induction of Nrf2-mediated HO1 mRNA expression in mouse RAW264.7 cells at 100 uM after 2 to 4 hrs by quantitative RT-PCR analysis relative to control; assay type: cell-based
T1 sequence (whole entry): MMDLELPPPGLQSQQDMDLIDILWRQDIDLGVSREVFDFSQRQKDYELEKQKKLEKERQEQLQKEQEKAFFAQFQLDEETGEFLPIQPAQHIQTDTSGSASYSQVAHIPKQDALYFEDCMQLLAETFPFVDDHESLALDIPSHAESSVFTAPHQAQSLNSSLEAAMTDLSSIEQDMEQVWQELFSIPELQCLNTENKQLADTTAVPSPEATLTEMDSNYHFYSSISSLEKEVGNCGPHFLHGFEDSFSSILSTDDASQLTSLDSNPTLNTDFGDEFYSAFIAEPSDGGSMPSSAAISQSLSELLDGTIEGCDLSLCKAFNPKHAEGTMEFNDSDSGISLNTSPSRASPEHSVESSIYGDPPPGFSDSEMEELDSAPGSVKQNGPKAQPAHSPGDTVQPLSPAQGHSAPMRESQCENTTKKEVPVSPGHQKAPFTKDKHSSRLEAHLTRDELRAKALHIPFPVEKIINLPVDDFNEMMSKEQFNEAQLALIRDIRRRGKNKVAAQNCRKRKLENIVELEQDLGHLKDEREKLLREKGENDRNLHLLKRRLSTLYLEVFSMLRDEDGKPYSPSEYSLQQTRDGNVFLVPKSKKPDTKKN

[4] = molecular target: T1, Nuclear factor erythroid 2-related factor 2 (Mus musculus); assay: Induction of Nrf2-mediated HO1 mRNA expression in mouse RAW264.7 cells at 100 uM after 24 hrs by quantitative RT-PCR analysis relative to control; assay type: cell-based
RAW264.7 [5] = assay: Antiinflammatory activity in mouse RAW264.7 cells assessed as inhibition of LPS-induced nitric oxide production at 50 to 100 uM after 24 hrs by Griess method; assay type: functional; design: scale not given: the % may be the effect or the level left
[6] = molecular target: T1, Nuclear factor erythroid 2-related factor 2 (Mus musculus); assay: Induction of Nrf2-mediated NQO1 mRNA expression in mouse RAW264.7 cells at 100 uM after 2 to 4 hrs by quantitative RT-PCR analysis relative to control; assay type: cell-based
[7] = molecular target: T1, Nuclear factor erythroid 2-related factor 2 (Mus musculus); assay: Induction of Nrf2-mediated NQO1 mRNA expression in mouse RAW264.7 cells at 100 uM after 24 hrs by quantitative RT-PCR analysis relative to control; assay type: cell-based
Outline: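 RAW 264.7 cells (DMEM, 10% FBS, 37°C, 5% CO2) exposed to 100 μM compound for a series of time points without stated LPS activation. Total RNA isolated, converted to cDNA, and NQO1 quantified by TaqMan real-time RT-PCR using mouse-specific assays. Fold change versus control derived by the ΔΔCt relative quantification method (40 cycles, 95/60 °C).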

[8] = molecular target: T1, Nuclear factor erythroid 2-related factor 2 (Mus musculus); assay: Induction of Nrf2-mediated CAT mRNA expression in mouse RAW264.7 cells at 100 uM after 4 to 20 hrs by quantitative RT-PCR analysis relative to control; assay type: cell-based
[9] = molecular target: T1, Nuclear factor erythroid 2-related factor 2 (Mus musculus); assay: Induction of Nrf2 in mouse RAW264.7 cells assessed as […] in CAT mRNA expression at 100 uM after 24 hrs by quantitative RT-PCR analysis relative to control; assay type: cell-based

Row | Activity [3] | Activity [4] | Activity [6] | Activity [7] | Activity [8] | Activity [9] | SMILES | Activity (RAW264.7 [1]) | Activity (RAW264.7 [2]) | Activity (RAW264.7 [5]) [%]
1 |  |  |  |  |  |  | CC1(C)[C@@H](O)CC[C@]2(C)[C@H]3C(=O)C=C4[C@@H]5C[C@@](C)(C(=O)O)CC[C@]5(C)CC[C@@]4(C)[C@]3(C)CC[C@@H]12 [ENOXOLONE] | Toxic |  | 
2 | Active | inactive | Active | inactive | Active | inactive | CC1(C)CC[C@]2(C(=O)O)CC[C@]3(C)C(=CC[C@@H]4[C@@]5(C)CC[C@H](O)C(C)(C)[C@@H]5CC[C@]43C)[C@@H]2C1 [OLEANOLIC_ACID] | Non-toxic | Active | 85
3 |  |  |  |  |  |  | C[C@H]1[C@H](C)CC[C@]2(C(=O)O)CC[C@]3(C)C(=CC[C@@H]4[C@@]5(C)CC[C@H](O)C(C)(C)[C@@H]5CC[C@]43C)[C@H]12 [URSOLIC ACID] | Toxic |  | 
